Measurements reported in ChEMBL document CHEMBL1123554, “Acetylenic nucleosides. 4. 1-beta-D-arabinofuranosyl-5-ethynylcytosine. Improved synthesis and evaluation of biochemical and antiviral properties” (1987).

Columns and labels:
Human alphaherpesvirus 1 [1] = experiment: Antiviral activity against DNA polymerase mutant resistant to PFA 5a(PFA) was determined at a conc of 50 uM; format: functional
In short: (§1)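 HSV-infected HeLa BU cells seeded in 25-cm² flasks. The next day, virus was added at a multiplicity of 3–5 PFU/cell and allowed 1 h to adsorb. Virus was then removed and growth medium with or without drug was added. Cells were held at 37 °C for 24 h, then frozen at –70 °C until titration. Yield is expressed as PFU, % of untreated control.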

[2] = target: Cytidine deaminase (Homo sapiens) (UniProt P32320); experiment: Relative velocity was determined against deaminase purified from human acute myeloblastic leukemia cells
Cytidine deaminase (Homo sapiens), sequence (P32320 whole entry, looked up): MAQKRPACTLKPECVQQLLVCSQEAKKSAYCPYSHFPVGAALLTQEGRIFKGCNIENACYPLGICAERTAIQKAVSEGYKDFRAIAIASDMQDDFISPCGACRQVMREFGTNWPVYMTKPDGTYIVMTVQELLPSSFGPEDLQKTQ

[3] = tested on: Thymidine kinase (Human herpesvirus 2); experiment: Phosphorylating activity of viral HSV -2 (333) induced thymidine kinase relative to dThdK was determined; conditions: Human alphaherpesvirus 2
Human alphaherpesvirus 1 [4] = experiment: Antiviral activity against HSV-1 kinase mutant resistant to B3(BVdU) was determined at a conc of 100 uM; format: functional; in short: as §1
Human alphaherpesvirus 1 [5] = experiment: Antiviral activity against DNA polymerase mutant resistant to PFA 1a (PFA) was determined at a conc of 100 uM; format: functional; in short: as §1
Human alphaherpesvirus 1 [6] = experiment: Antiviral activity against HSV-1 kinase mutant resistant to SCS(parental) was determined at a conc of 50 uM; format: functional; in short: as §1
Human alphaherpesvirus 1 [7] = experiment: Antiviral activity against DNA polymerase mutant resistant to PFA 5a(PFA) was determined at a conc of 100 uM; format: functional; in short: as §1
Human alphaherpesvirus 1 [8] = experiment: Antiviral activity against HSV-1 kinase mutant resistant to B3(BVdU) was determined at a conc of 50 uM; format: functional; in short: as §1
Human alphaherpesvirus 1 [9] = experiment: Antiviral activity against DNA polymerase mutant resistant to PFA 3b(PFA) was determined at a conc of 50 uM; format: functional; in short: as §1
Human alphaherpesvirus 1 [10] = experiment: Antiviral activity against DNA polymerase mutant resistant to KOS(parental) was determined at a conc of 100 uM; format: functional; in short: as §1
Human alphaherpesvirus 1 [11] = experiment: Antiviral activity against HSV-1 kinase mutant resistant to Tr7(ACV) was determined at a conc of 50 uM; format: functional; in short: as §1
Human alphaherpesvirus 1 [12] = experiment: Antiviral activity against HSV-1 kinase mutant resistant to Tr7(ACV) was determined at a conc of 100 uM; format: functional; in short: as §1
Human alphaherpesvirus 1 [13] = experiment: Antiviral activity against DNA polymerase mutant resistant to PFA 1a (PFA) was determined at a conc of 50 uM; format: functional; in short: as §1
Human alphaherpesvirus 1 [14] = experiment: Antiviral activity against DNA polymerase mutant resistant to KOS(parental) was determined at a conc of 50 uM; format: functional; in short: as §1
Human alphaherpesvirus 1 [15] = experiment: Antiviral activity against HSV-1 kinase mutant resistant to S1(ACV) was determined at a conc of 100 uM; format: functional; in short: as §1
Human alphaherpesvirus 1 [16] = experiment: Antiviral activity against HSV-1 kinase mutant resistant to S1(ACV) was determined at a conc of 50 uM; format: functional; in short: as §1
Human alphaherpesvirus 1 [17] = experiment: Antiviral activity against DNA polymerase mutant resistant to PFA 3b(PFA) was determined at a conc of 100 uM; format: functional; in short: as §1
Human alphaherpesvirus 1 [18] = experiment: Antiviral activity against HSV-1 kinase mutant resistant to SCS(parental) was determined at a conc of 100 uM; format: functional; in short: as §1
Human alphaherpesvirus 2 = experiment: Antiviral activity against HSV-2 (333)was determined at a conc of 50 uM; format: functional; in short: as §1
[19] = target: Cytidine deaminase (Homo sapiens) (UniProt P32320); experiment: relative velocity was determined against deaminase purified from human acute myeloblastic leukemia cells
Human alphaherpesvirus 1 [20] = experiment: Antiviral activity against HSV-1 kinase mutant resistant to SCS(parental) was determined at a conc of 30 uM; format: functional; in short: as §1
Human alphaherpesvirus 1 [21] = experiment: Antiviral activity against HSV-1 kinase mutant resistant to B3(BVdU) was determined at a conc of 30 uM; format: functional; in short: as §1
Human alphaherpesvirus 1 [22] = experiment: Antiviral activity against HSV-1 kinase mutant resistant to Tr7(ACV) was determined at a conc of 30 uM; format: functional; in short: as §1

| Compound | Control (Human alphaherpesvirus 1 [1]) | Control (Human alphaherpesvirus 1 [6]) | Control (Human alphaherpesvirus 1 [8]) | Control (Human alphaherpesvirus 1 [9]) | Control (Human alphaherpesvirus 1 [11]) | Control (Human alphaherpesvirus 1 [13]) | Control (Human alphaherpesvirus 1 [14]) | Control (Human alphaherpesvirus 1 [16]) | other results |
| --- | --- | --- | --- | --- | --- | --- | --- | --- | --- |
| C#Cc1cn(C2O[C@H](CO)[C@@H](O)[C@@H]2O)c(=O)nc1N (stereo not given in full) | 0% | 0.38% | 0.04% | 0.36% | 4.7% | 0.54% | 0.06% | 70% | Relative velocity [2]: 0.02; Relative velocity [3]: 30%; Control (Human alphaherpesvirus 1 [4]): 0.06%; Control (Human alphaherpesvirus 1 [5]): 0.04%; Control (Human alphaherpesvirus 1 [7]): 0.1%; Control (Human alphaherpesvirus 1 [10]): 0.06%; Control (Human alphaherpesvirus 1 [12]): 0.12%; Control (Human alphaherpesvirus 1 [15]): 59%; Control (Human alphaherpesvirus 1 [17]): 0.04%; Control (Human alphaherpesvirus 1 [18]): 0.12%; Control (Human alphaherpesvirus 2): 0.28% |
| Nc1ccn([C@H]2C[C@H](O)[C@@H](CO)O2)c(=O)n1 | – | – | – | – | – | – | – | – | Relative velocity [19]: 1 |
| O=C(O)P(=O)(O)O [FOSCARNET] | 63% | – | – | 24% | – | 37% | 2.9% | – | – |
| O=c1[nH]c(=O)n([C@H]2C[C@H](O)[C@@H](CO)O2)cc1/C=C/Br [BRIVUDINE] | – | – | – | – | – | – | – | – | Control (Human alphaherpesvirus 1 [20]): 0.4%; Control (Human alphaherpesvirus 1 [21]): 52%; Control (Human alphaherpesvirus 1 [22]): 0.8% |
| Nc1nc2c(ncn2COCCO)c(=O)[nH]1 [ACYCLOVIR] | 21% | 0.2% | 0.3% | 63% | 10% | 37% | 3% | 18% | – |
